This is an account of results in ChEMBL document CHEMBL1141407, “Synthesis and evaluation of 1,2,3-triazole containing analogues of the immunostimulant alpha-GalCer” (2007).

Calls of active or inactive are those of the source. The calls are words filed in the database; no cut-off is given here.

In experiment [1] the test system is Splenocyte. The experiment is described as follows: Stimulation of IFN-gamma secretion from C57BL/6 mouse splenocytes at 32 ng/mL after 72 hrs relative to alphaGalCer. In kind it is functional. The method in brief: (§1)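 Splenocytes from naive C57BL/6 mice were cultured with glycolipid at various concentrations for 72 h. IFN-γ and IL-4 in the supernatant were measured by ELISA and expressed as relative activities. Data are means ± SD of duplicates, representative of two experiments; significance by Student's t test.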

Experiment [2] relates to Splenocyte. The experiment is described as follows: Stimulation of IL4 secretion from C57BL/6 mouse splenocytes at 125 ng/mL after 72 hrs relative to alphaGalCer. In kind it is functional. The essentials:
as §1

For experiment [3], the system named is DN32.D3. Description: Stimulation of IL2 production in DN32.D3 cells at 32 ng/mL after 16 hrs. In kind it is functional, cell-based. The note with it: Mus musculus. The method in brief: (§2)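 Rat basophilic leukemia cells transfected with mouse CD1d were pulsed with glycolipid at various concentrations for 4 h, then washed three times with PBS. They were co-cultured with DN32.D3 NKT hybridoma cells (Vα14+) for 16 h, and IL-2 in the supernatant was measured by ELISA. Data are means ± SD of duplicates, representative of two experiments.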

The subject of experiment [4] is Splenocyte. The experiment is described as follows: Stimulation of IL4 secretion from C57BL/6 mouse splenocytes at 32 ng/mL after 72 hrs relative to alphaGalCer. In kind it is functional. The essentials: as §1
In experiment [5] the test system is Splenocyte. The experiment is described as follows: Stimulation of IFN-gamma secretion from C57BL/6 mouse splenocytes at 125 ng/mL after 72 hrs relative to alphaGalCer. In kind it is functional. The essentials: as §1
Experiment [6] relates to Mus musculus. Description: Elevation of IL4 in C57B/6 mouse at 1 ug, iv. The class given is functional, organism-based. The method in brief: (§3)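 Naive C57BL/6 mice given glycolipid at 1 µg/mouse by intravenous injection; serum IFN-γ and IL-4 measured by ELISA at several time points after dosing. Data are means ± SD of three mice, representative of two separate experiments.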

Experiment [7] concerns DN32.D3. The experiment is described as follows: Stimulation of IL2 production in DN32.D3 cells after 16 hrs. In kind it is functional, cell-based. The note with it: Mus musculus. The essentials: as §2
The test system of experiment [8] is Mus musculus. Description: Elevation of IFN-gamma in C57B/6 mouse at 1 ug, iv. The class given is functional, organism-based. The essentials:
as §3

Experiment [9] relates to DN32.D3. Description: Stimulation of IL2 production in DN32.D3 cells at 500 ng/mL after 16 hrs. The following applies: Mus musculus. In kind it is functional, cell-based. The essentials: as §2
For experiment [10], the system named is Splenocyte. The experiment is described as follows: Stimulation of IFN-gamma secretion from C57BL/6 mouse splenocytes at 32 ng/mL after 72 hrs. The class given is functional. The method in brief:
as §1

In experiment [11] the test system is Splenocyte. Description: Stimulation of IFN-gamma secretion from C57BL/6 mouse splenocytes at 125 ng/mL after 72 hrs. The class given is functional. The method in brief: as §1
Experiment [12] concerns Mus musculus. Description: Elevation of IL4 in C57B/6 mouse at 1 ug, iv after 2 hrs. The class given is functional, organism-based. The method in brief:
as §3

Experiment [13] has as its system Splenocyte. The experiment is described as follows: Stimulation of IL4 secretion from C57BL/6 mouse splenocytes at 32 ng/mL after 72 hrs. In kind it is functional. The method in brief:
as §1

In experiment [14] the test system is Mus musculus. The experiment is described as follows: Elevation of IFN-gamma in C57B/6 mouse at 1 ug, iv after 12 hrs. The class given is functional, organism-based. The essentials:
as §3

In experiment [15] the test system is Splenocyte. Description: Stimulation of IL4 secretion from C57BL/6 mouse splenocytes at 125 ng/mL after 72 hrs. In kind it is functional. The essentials: as §1

In the case of `CCCCCCCCCCCCCCCCCCCCCCCCc1cn([C@@H](CO[C@H]2O[C@H](CO)[C@H](O)[C@H](O)[C@H]2O)[C@H](O)[C@H](O)CCCCCCCCCCCCCC)nn1`, the Activity is 4.63 ng/mL in the experiment with Splenocyte [1], 1.09 ng/mL in the experiment on Splenocyte [2], 1.51 ng/mL in the experiment with Splenocyte [4] and 11.5 ng/mL in the experiment with Splenocyte [5]. Moreover, the outcome in the experiment with DN32.D3 [3] was Active.

With `CCCCCCCCCCCCCCCCc1cn([C@@H](CO[C@H]2O[C@H](CO)[C@H](O)[C@H](O)[C@H]2O)[C@H](O)[C@H](O)CCCCCCCCCCCCCC)nn1`, the result in the experiment on Mus musculus [6], with DN32.D3 [7] and in the experiment with Mus musculus [8] was inactive.

On to `CCCCCCCCCCCCCC[C@@H](O)[C@@H](O)[C@H](CO[C@H]1O[C@H](CO)[C@H](O)[C@H](O)[C@H]1O)n1cc(CCCCCCC)nn1`, for which the outcome in the experiment with Mus musculus [6] and in the experiment with Mus musculus [8] was inactive. Further, the result in the experiment with Splenocyte [2] was Active.

In the case of `CCCCCCCCCCCCCCCCCCCCCCCc1cn([C@@H](CO[C@H]2O[C@H](CO)[C@H](O)[C@H](O)[C@H]2O)[C@H](O)[C@H](O)CCCCCCCCCCCCCC)nn1`, the result with Splenocyte [2] was Active.

As for `CCCCCCCCCCCCCC[C@@H](O)[C@@H](O)[C@H](CO[C@H]1O[C@H](CO)[C@H](O)[C@H](O)[C@H]1O)n1cc(CCCCCC)nn1`, the result in the experiment with DN32.D3 [9], in the experiment with Mus musculus [6] and with Mus musculus [8] was inactive.

With `CCCCCCCCCCCCCCCCCCCCCCCCCC(=O)N[C@@H](CO[C@H]1O[C@H](CO)[C@H](O)[C@H](O)[C@H]1O)[C@H](O)[C@H](O)CCCCCCCCCCCCCC` [RGI-7000], the Activity in the experiment on Splenocyte [10] stood at 15.6 ng/mL; with Splenocyte [11], 12.8 ng/mL; in the experiment with Splenocyte [13], 1.12 ng/mL; in the experiment with Splenocyte [15], 0.9 ng/mL. In addition, the outcome with Mus musculus [12] and in the experiment with Mus musculus [14] was Active.
